Measurements reported in ChEMBL document CHEMBL1129651, “3-Phenyl-substituted imidazo[1,5-alpha]quinoxalin-4-ones and imidazo[1,5-alpha]quinoxaline ureas that have high affinity at the GABAA/benzodiazepine receptor complex” (J Med Chem, 1996).

Legend:
[1] = species: Mus musculus; assay: Antagonism of benzodiazepine traction in mice; assay type: functional
Summary of the method: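 Male CF-1 mice given triazolam 1 mg/kg ip together with test compound ip, starting at 100 mg/kg, in 0.25% aqueous methyl cellulose. Dose-response run on 0.5 log scale. Loss of traction scored 15 min later. Absence of the expected loss marks antagonism. ED50 taken from lower doses.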

[2] = target: GABA-A receptor; anion channel; assay: Binding affinity against benzodiazepine receptor (BzR) in rat cortical membranes determined by competition experiments with radiolabeled [3H]flunitrazepam (Fnz); assay type: cell membranes
[3] = species: Mus musculus; assay: Compound was tested for acute electroshock physical dependence activity (drug MA50/V122 MA50); Active; assay type: functional
Summary of the method: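 Male CF-1 mice, 10/group, dosed sc twice daily for 3 days (0800, then 2 times that dose at 1600). Flumazenil 2.5 mg/kg iv in 5% aqueous N,N-dimethylacetamide given 24 h after the last dose. 5 min later electroshock seizure threshold estimated by up-down method (0.05 log steps; transpinnal 0.6 ms pulses, 100 Hz, 0.2 s). Comparison is against a saline-treated, flumazenil-injected control group.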

[4] = test system: Rattus norvegicus; assay: Ability to antagonize metrazole-induced seizures (clonic and tonic) in rats after intraperitoneal injection; settings: ip
[5] = target: GABA-A receptor; anion channel (Rattus norvegicus) (UniProt O09028+P15431+P18506+P18508+P19969+P20236+P23574+P23576+P28471+P28473+P30191+P62813+P63079+P63138+Q91ZM7+Q9ES14)

COc1ccc(-c2ncn3c2CN(C(=O)N2CC(C)N(C)C(C)C2)c2ccccc2-3)cc1 (stereo not given)
ED50 [1]: > 30 mg/kg | Ki [2]: 4.16 nM | Activity [3]: 0.6 | ED50 [4]: 0.8 mg/kg | TBPS shift [5]: 0.27
